# Test results: ChEMBL document CHEMBL1156120, “18F stilbenes and styrylpyridines for PET imaging of A beta plaques in Alzheimer's disease: a miniperspective” (J Med Chem, 2010)
# What was measured:
# [1] = molecular target: Amyloid-beta precursor protein (Homo sapiens, UniProt P05067); experiment: Binding affinity to Beta amyloid aggregates in Alzheimer's disease patient brain by competitive binding assay
# Summary of the method: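 Competition binding against ¹⁸F-AV-45 (0.04–0.06 nM, diluted in PBS) in postmortem AD brain homogenate (20–25 µg per assay). Competitors were serially diluted 10⁻⁵–10⁻¹⁰ M in PBS with 0.1% bovine serum albumin, in a final volume of 0.5 mL. Inhibition constant (Ki) derived from displacement.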
# [2] = Partition coefficient, log P at pH 7.4; type: physicochemical; conditions: octanol/water
# Sequence of Amyloid-beta precursor protein (P05067 whole entry): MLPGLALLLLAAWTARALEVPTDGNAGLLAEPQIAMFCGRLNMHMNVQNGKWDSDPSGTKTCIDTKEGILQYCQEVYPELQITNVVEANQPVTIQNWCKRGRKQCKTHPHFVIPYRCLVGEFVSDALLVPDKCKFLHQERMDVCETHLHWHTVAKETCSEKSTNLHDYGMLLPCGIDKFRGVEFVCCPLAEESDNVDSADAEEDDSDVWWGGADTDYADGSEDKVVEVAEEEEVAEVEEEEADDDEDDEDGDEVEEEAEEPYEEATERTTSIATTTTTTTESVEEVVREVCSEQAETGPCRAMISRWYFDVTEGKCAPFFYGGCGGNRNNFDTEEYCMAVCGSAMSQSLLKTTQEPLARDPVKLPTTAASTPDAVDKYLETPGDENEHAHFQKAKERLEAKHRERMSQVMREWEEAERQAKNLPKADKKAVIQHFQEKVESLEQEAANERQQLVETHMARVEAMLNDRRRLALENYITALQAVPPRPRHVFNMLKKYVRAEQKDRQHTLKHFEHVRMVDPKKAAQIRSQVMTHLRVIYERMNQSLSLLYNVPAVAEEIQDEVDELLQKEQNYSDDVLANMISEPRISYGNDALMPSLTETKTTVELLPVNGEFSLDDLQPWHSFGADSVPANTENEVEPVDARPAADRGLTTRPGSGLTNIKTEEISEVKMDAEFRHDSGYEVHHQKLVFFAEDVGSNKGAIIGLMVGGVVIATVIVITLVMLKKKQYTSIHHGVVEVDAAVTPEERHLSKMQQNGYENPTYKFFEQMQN
Ki [1],logD [2],Structure (SMILES)
22 nM,–,COc1ccc(/C=C/c2cccc(I)c2)cc1
32 nM,–,Oc1ccc(/C=C/c2cccc(I)c2)cc1
22 nM,–,CN(C)c1ccc(/C=C/c2ccc(F)cc2)cc1
7.5 nM,–,CNc1ccc(/C=C/c2ccc(OCCOCCOCCOCCOCCOCCF)cc2)cc1
5 nM,–,CNc1ccc(/C=C/c2ccc(OCC(CO)CF)cc2)cc1 (centres undefined)
0.74 nM,–,CNc1ccc(-c2nc3ccc(O)cc3s2)cc1F [FLUTEMETAMOL]
1.7 nM,–,CNc1ccc(-c2nc3ccc(O)cc3s2)cn1
4.5 nM,–,CN(C)c1ccc(/C=C/c2cccc(I)c2)cc1
7.7 nM,–,CN(C)c1ccc(/C=C/c2ccccc2I)cc1
8.2 nM,–,CNc1ccc(/C=C/c2ccc(OCCOCCOCCOCCOCCOCCOCCF)cc2)cc1
> 1000 nM,–,O=C(O)c1cc(/N=N/c2ccc(-c3ccc(/N=N/c4ccc(O)c(C(=O)O)c4)cc3)cc2)ccc1O [CHRYSAMINE G]
18.5 nM,–,CNc1ccc(/C=C/c2ccc(OCCOCCOCCOCCOCCOCCOCCOCCOCCF)cc2)cc1
12.2 nM,–,CNc1ccc(/C=C/c2ccc(OCCOCCOCCOCCOCCOCCOCCOCCOCCOCCF)cc2)cc1
172 nM,–,CC(=C(C#N)C#N)c1ccc2cc(N(C)CCF)ccc2c1
2.3 nM,–,CN(C)c1ccc(/C=C/c2nc3ccccc3s2)cc1
–,2.95,CNc1ccc(/C=C/c2ccc(OCC(CO)C[18F])cc2)cc1 (centres undefined)
2 nM,–,CN(C)c1ccc(/C=C/c2ccc(I)cc2)cc1
9 nM,–,CNc1ccc(/C=C/c2ccc(OCCOCCOCCOCCOCCOCCOCCOCCF)cc2)cc1
2.87 nM,–,CNc1ccc(/C=C/c2ccc(OCCOCCOCC[18F])nc2)cc1 [FLORBETAPIR F 18]
